Ratio IC50, IC50 and logD data for 29 compounds are collected here from ChEMBL document CHEMBL3994591, “Novel ferulic amide derivatives with tertiary amine side chain as acetylcholinesterase and butyrylcholinesterase inhibitors: The influence of carbon spacer length, alkylamine and aromatic group” (Eur J Med Chem, 2017).

One series is filed under the species Homo sapiens. The experiment in a line: Selectivity index, ratio of IC50 for butyrylcholinesterase (unknown origin) to IC50 for acetylcholinesterase (unknown origin).
For a further series, the target named is Acetylcholinesterase (Homo sapiens, UniProt P22303). The experiment in a line: Inhibition of acetylcholinesterase (unknown origin) using acetylthiocholine iodide as substrate after 25 mins by Ellmann method. The essentials: (§1)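 Modified Ellman assay, triplicate. Compounds dissolved in Tween 80, diluted with water to five concentrations. Mix: enzyme […], substrate (acetylthiocholine iodide or butyrylthiocholine iodide) and test compound in phosphoric acid buffer, pH 8.0, 0.1 mol/L. Incubated 25 min at 30 °C, then terminated. IC50 reported as mean ± SD of three experiments.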
Acetylcholinesterase, sequence (P22303 whole entry): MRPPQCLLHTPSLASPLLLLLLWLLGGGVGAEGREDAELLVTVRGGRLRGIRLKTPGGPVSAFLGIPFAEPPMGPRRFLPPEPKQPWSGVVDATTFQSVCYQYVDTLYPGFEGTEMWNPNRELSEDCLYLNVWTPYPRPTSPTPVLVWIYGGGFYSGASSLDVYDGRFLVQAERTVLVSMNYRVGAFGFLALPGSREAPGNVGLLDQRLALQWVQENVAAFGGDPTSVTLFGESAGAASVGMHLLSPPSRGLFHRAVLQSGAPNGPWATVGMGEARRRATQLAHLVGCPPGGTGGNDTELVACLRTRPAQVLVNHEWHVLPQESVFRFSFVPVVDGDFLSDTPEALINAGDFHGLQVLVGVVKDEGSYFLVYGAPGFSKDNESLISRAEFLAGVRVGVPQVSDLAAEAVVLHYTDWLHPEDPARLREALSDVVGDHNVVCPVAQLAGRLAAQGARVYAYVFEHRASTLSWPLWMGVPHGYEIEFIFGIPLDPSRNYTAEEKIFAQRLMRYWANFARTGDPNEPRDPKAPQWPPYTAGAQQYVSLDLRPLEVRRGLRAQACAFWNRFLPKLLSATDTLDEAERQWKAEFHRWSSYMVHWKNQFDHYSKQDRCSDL
(In general: Ellman's reagent forms a yellow product with free thiols.)

Series [1] can be described thus: Octanol-water partition coefficient, log P of the compound at pH 7.4 by shake flask method. In kind it is physicochemical. The essentials: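 Shake flask partition between octanol and PBS (pH 7.4). Mixture shaken at 37 °C overnight, then centrifuged at 2000 rpm for 20 min. Phases analysed by C18 HPLC with methanol-0.1% TEA (85:15, v/v) at 1.0 mL/min and 32 °C, detection at 322 nm. Run in triplicate, log P calculated.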

For the next series, the target named is Cholinesterase (Homo sapiens, UniProt P06276). Description: Inhibition of butyrylcholinesterase (unknown origin) using butyrylthiocholine iodide as substrate after 25 mins by Ellmann method. The gist of the method:
as §1

Series [2] in a line: Inhibition of carboxylesterase (unknown origin) using 4-nitrophenyl acetate as substrate by UV-Vis spectrophotometer. On the set-up: species or system Homo sapiens. The essentials:
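Read-out was 4-nitrophenol released by CaE hydrolysis of 1.0 mmol/L 4-nitrophenyl acetate, measured at 405 nm. Reactions ran in 100 mmol/L potassium phosphate buffer, pH 8.0, at 25 °C. CaE activity was taken as proportional to 4-nitrophenol concentration.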

Cholinesterase, sequence (P06276 whole entry): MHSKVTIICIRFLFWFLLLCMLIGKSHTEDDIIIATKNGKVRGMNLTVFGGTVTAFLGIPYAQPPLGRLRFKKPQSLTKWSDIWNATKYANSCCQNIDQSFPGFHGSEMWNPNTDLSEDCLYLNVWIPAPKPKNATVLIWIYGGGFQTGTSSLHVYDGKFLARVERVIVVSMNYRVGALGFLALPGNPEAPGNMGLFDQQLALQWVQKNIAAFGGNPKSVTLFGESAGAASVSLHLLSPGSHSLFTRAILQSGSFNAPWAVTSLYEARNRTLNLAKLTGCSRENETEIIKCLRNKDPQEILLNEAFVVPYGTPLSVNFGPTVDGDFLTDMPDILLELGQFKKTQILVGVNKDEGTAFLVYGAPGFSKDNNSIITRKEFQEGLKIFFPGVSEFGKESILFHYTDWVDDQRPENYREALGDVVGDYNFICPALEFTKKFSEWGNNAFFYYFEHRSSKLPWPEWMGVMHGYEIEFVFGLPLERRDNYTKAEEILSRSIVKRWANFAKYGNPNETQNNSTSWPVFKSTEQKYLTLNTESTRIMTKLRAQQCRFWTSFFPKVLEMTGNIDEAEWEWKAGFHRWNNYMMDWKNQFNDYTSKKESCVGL

As a reminder, the IC50 is the concentration at which inhibition is half-maximal. Low readings indicate higher potency, high ones lower potency. One may read the logD as lipophilicity at a set pH, counting ionised and neutral species. Low readings indicate lower lipophilicity, high ones higher lipophilicity. On to `COc1cc(/C=C/C(=O)Nc2ccccc2)ccc1OCCCCCN1CCCCC1`, for which the Ratio IC50 in the series listed under Homo sapiens was 1.23. The IC50 was 4.8 µM against Acetylcholinesterase, 5.9 µM against Cholinesterase and greater than 500 µM in series [2]. Besides, the log distribution coefficient (logD) in series [1] came out at 1.65.

Take `COc1cc(/C=C/C(=O)Nc2ccccc2)ccc1OCCN1CCCC1`: the Ratio IC50 in the series listed under Homo sapiens came out at 0.36. Further, the IC50 against Acetylcholinesterase was 35.1 µM; on Cholinesterase, 12.7 µM; in series [2], greater than 500 µM. In series [1], this compound had a logD of 1.54.

In the case of `COc1cc(/C=C/C(=O)Nc2ccccc2)ccc1OCCCN1CCCCC1`, the Ratio IC50 in the series filed under Homo sapiens was 0.33. Also, the IC50 against Acetylcholinesterase is 14.5 µM; at Cholinesterase it was 4.78 µM; in series [2], greater than 500 µM. The log distribution coefficient (logD) in series [1] was 1.58.

`CCN(CC)CCCCCCOc1ccc(/C=C/C(=O)Nc2ccccc2)cc1OC`: the Ratio IC50 in the series filed under Homo sapiens was 2.66. The IC50 at Acetylcholinesterase was 1.83 µM; against Cholinesterase it was 4.86 µM; in series [2], greater than 500 µM. In series [1], this compound displayed a logD of 1.7.

Turning to `COc1cc(/C=C/C(=O)Nc2ccccc2)ccc1OCCCCCCCCN(C)C`, the Ratio IC50 in the series listed under Homo sapiens was found to be 1.16. In addition, the half-maximal inhibitory concentration (IC50) on Acetylcholinesterase is 8.95 µM; against Cholinesterase, 10.4 µM; in series [2], greater than 500 µM. In series [1], this compound displayed a log distribution coefficient (logD) of 1.74.

Turning to `COc1cc(/C=C/C(=O)Nc2ccccc2)ccc1OCCCCCCCCCCN1CCCCC1`, the Ratio IC50 in the series filed under Homo sapiens came out at 0.44. Further, the IC50 at Acetylcholinesterase was 11.1 µM; against Cholinesterase it was 4.84 µM; in series [2], greater than 500 µM. Also, the logD in series [1] was 1.83.

In the case of `CCOC(=O)/C=C/c1ccc(OCCCCCCN2CCCC2)c(OC)c1`, the Ratio IC50 in the series listed under Homo sapiens worked out at 74.6. In addition, the figures for the IC50 (against Acetylcholinesterase; against Cholinesterase; in series [2]) were 5.05 µM, 377 µM and greater than 500 µM, respectively. Moreover, in series [1], the pH-dependent lipophilicity (logD) is 1.82.

Turning to `CCOC(=O)/C=C/c1ccc(OCCCCCCN(CC)CC)c(OC)c1`, the Ratio IC50 in the series filed under Homo sapiens was found to be 5.87. The IC50 against Acetylcholinesterase is 1.94 µM; against Cholinesterase, 11.4 µM; in series [2], greater than 500 µM. In series [1], the log distribution coefficient (logD) turned out to be 1.8.

In the case of `COc1cc(/C=C/C(=O)Nc2ccccc2)ccc1OCCN1CCCCC1`, the Ratio IC50 in the series filed under Homo sapiens was 0.12. Moreover, the results for the IC50 (against Acetylcholinesterase; on Cholinesterase; in series [2]) were 19.4 µM, 2.34 µM and greater than 500 µM, respectively. In addition, in series [1], the logD is 1.56.

For `CCN(CC)CCCOc1ccc(/C=C/C(=O)Nc2ccccc2)cc1OC`, in the series filed under Homo sapiens, the Ratio IC50 was 0.71. In addition, the IC50 at Acetylcholinesterase was 23.7 µM; against Cholinesterase it was 16.9 µM; in series [2] it was greater than 500 µM. In series [1], this compound gave a logD of 1.57.

With `CCN(CC)CCCCOc1ccc(/C=C/C(=O)Nc2ccccc2)cc1OC`, the Ratio IC50 in the series listed under Homo sapiens worked out at 0.6. Further, the results for the IC50 (against Acetylcholinesterase; against Cholinesterase; in series [2]) were 41.6 µM, 25.1 µM and greater than 500 µM, respectively. In series [1], this compound displayed a logD of 1.59.

With `COc1cc(/C=C/C(=O)Nc2ccccc2)ccc1OCCCCCCCCCCN(C)C`, the Ratio IC50 in the series filed under Homo sapiens came out at 2.07. Moreover, the concentration for half-maximal inhibition (IC50) was 9.93 µM against Acetylcholinesterase, 20.6 µM on Cholinesterase and greater than 500 µM in series [2]. The compound also had a log distribution coefficient (logD) in series [1] of 1.8.

With `COc1cc(/C=C/C(=O)Nc2ccccc2)ccc1OCCCCCCN(C)C`, the Ratio IC50 in the series filed under Homo sapiens came to 0.8. For the same compound, the 50% inhibitory concentration (IC50) against Acetylcholinesterase was 8.4 µM; on Cholinesterase, 6.72 µM; in series [2], greater than 500 µM. This compound also had a logD in series [1] of 1.69.

In the case of `COc1cc(/C=C/C(=O)Nc2ccccc2)ccc1OCCCCCN1CCCC1`, the Ratio IC50 in the series filed under Homo sapiens came out at 0.77. Besides, the half-inhibitory concentration (IC50) was 6.21 µM at Acetylcholinesterase, 4.78 µM against Cholinesterase and greater than 500 µM in series [2]. In addition, the logD in series [1] stood at 1.64.

Consider `COc1cc(/C=C/C(=O)Nc2ccccc2)ccc1OCCCCN(C)C`, for which the Ratio IC50 in the series listed under Homo sapiens is 0.26. Moreover, the IC50 on Acetylcholinesterase is 100 µM; on Cholinesterase, 25.9 µM; in series [2] it was greater than 500 µM. Further, the logD in series [1] came out at 1.57.

`COc1cc(/C=C/C(=O)Nc2ccccc2)ccc1OCCCN(C)C`: the Ratio IC50 in the series filed under Homo sapiens turned out to be 0.59. For the same compound, the half-inhibitory concentration (IC50) on Acetylcholinesterase is 33.9 µM; on Cholinesterase, 20 µM; in series [2], greater than 500 µM. In series [1], this compound showed a log distribution coefficient (logD) of 1.55.

As to `COc1cc(/C=C/C(=O)Nc2ccccc2)ccc1OCCCCCN(C)C`, the Ratio IC50 in the series listed under Homo sapiens amounted to 0.37. In addition, the IC50 at Acetylcholinesterase is 33 µM; at Cholinesterase, 12.1 µM; in series [2], greater than 500 µM. In addition, the logD in series [1] came to 1.61.

`COc1cc(/C=C/C(=O)O)ccc1OCCCCCCN1CCCC1`: the Ratio IC50 in the series filed under Homo sapiens turned out to be 4.1. Besides, the IC50 against Acetylcholinesterase is 69.9 µM; on Cholinesterase, 287 µM; in series [2], greater than 500 µM. Also, the logD in series [1] came out at 1.29.

As for `CCN(CC)CCCCCCOc1ccc(/C=C/C(=O)O)cc1OC`, the Ratio IC50 in the series filed under Homo sapiens stood at 98.6. Besides, the IC50 was 2.67 µM against Acetylcholinesterase, 263 µM against Cholinesterase and greater than 500 µM in series [2]. In series [1], this compound gave a logD of 1.29.

Turning to `CCN(CC)CCCCCCCCOc1ccc(/C=C/C(=O)Nc2ccccc2)cc1OC`, the Ratio IC50 in the series filed under Homo sapiens is 2.93. Besides, the half-maximal inhibitory concentration (IC50) against Acetylcholinesterase was 1.36 µM; at Cholinesterase it was 3.98 µM; in series [2], greater than 500 µM. Also, the logD in series [1] came out at 1.75.

Take `CCN(C)C(=O)Oc1cccc([C@H](C)N(C)C)c1` [RIVASTIGMINE]: the logD in series [1] is 1.68. This compound also had an IC50 in series [2] of 31.1 µM.

For `COc1cc(/C=C/C(=O)Nc2ccccc2)ccc1OCCCCN1CCCCC1`, in the series listed under Homo sapiens, the Ratio IC50 turned out to be 0.8. Besides, the results for the IC50 (at Acetylcholinesterase; on Cholinesterase; in series [2]) were 7.14 µM, 5.69 µM and greater than 500 µM, respectively. For the same compound, in series [1], the pH-dependent lipophilicity (logD) was 1.61.

Regarding `COc1cc(/C=C/C(=O)Nc2ccccc2)ccc1OCCN(C)C`, in the series filed under Homo sapiens, the Ratio IC50 was 1. In addition, the 50% inhibitory concentration (IC50) on Acetylcholinesterase is 23.2 µM; at Cholinesterase, 23.3 µM; in series [2], greater than 500 µM. In addition, the logD in series [1] is 1.5.

`CCN(CC)CCOc1ccc(/C=C/C(=O)Nc2ccccc2)cc1OC`: the Ratio IC50 in the series filed under Homo sapiens was found to be 0.28. Also, the results for the IC50 (against Acetylcholinesterase; on Cholinesterase; in series [2]) were 41.1 µM, 11.5 µM and greater than 500 µM, respectively. In series [1], this compound displayed a log distribution coefficient (logD) of 1.53.

In the case of `COc1cc(/C=C/C(=O)O)ccc1OCCCCCCN1CCCCC1`, the Ratio IC50 in the series filed under Homo sapiens stood at 3.2. For the same compound, the figures for the IC50 (against Acetylcholinesterase; at Cholinesterase; in series [2]) were 45.6 µM, 146 µM and greater than 500 µM, respectively. Moreover, the logD in series [1] turned out to be 1.32.

On to `CCOC(=O)/C=C/c1ccc(OCCCCCCN2CCCCC2)c(OC)c1`, for which the Ratio IC50 in the series filed under Homo sapiens was found to be 15.8. The figures for the IC50 (against Acetylcholinesterase; against Cholinesterase; in series [2]) were 2.65 µM, 41.8 µM and greater than 500 µM, respectively. Further, the logD in series [1] was 1.81.

Consider `COc1cc(/C=C/C(=O)Nc2ccccc2)ccc1OCCCN1CCCC1`, for which, in the series listed under Homo sapiens, the Ratio IC50 was 0.38. Also, the figures for the half-inhibitory concentration (IC50) (at Acetylcholinesterase; against Cholinesterase; in series [2]) were 37.1 µM, 14.2 µM and greater than 500 µM, respectively. In series [1], the logD turned out to be 1.57.

With `COc1cc(/C=C/C(=O)Nc2ccccc2)ccc1OCCCCCCCCN1CCCCC1`, the Ratio IC50 in the series filed under Homo sapiens was 1.32. For the same compound, the IC50 against Acetylcholinesterase was 4.12 µM; against Cholinesterase, 5.45 µM; in series [2], greater than 500 µM. The same compound registered a logD in series [1] of 1.79.

As for `COc1cc(/C=C/C(=O)Nc2ccccc2)ccc1O`, the IC50 (against Acetylcholinesterase; at Cholinesterase; in series [2]) was greater than 500 µM throughout. In addition, the logD in series [1] turned out to be 1.42.
